Laboratory results from ChEMBL document CHEMBL1124441, “Synthesis of congeners and prodrugs. 3. Water-soluble prodrugs of taxol with potent antitumor activity” (1989).

Tests used:
B16 [1] = assay: Percent of median lifetime of test animals divided by the median lifetime of control animals at a dose of 5 mg/kg intraperitoneally; type: functional, Mus musculus; conditions: route intraperitoneal
Procedure, shortened: (§1)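 B16 melanoma inoculated ip (10⁶ cells) on day 0. Daily ip treatment for 9 days (Q01Dx09) begins day 1, dosed per injection in mg/kg. %T/C is the median lifespan of treated animals divided by that of tumored untreated controls, ×100. Cures are animals alive on the last test day. Toxic deaths are assessed on day 4.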

B16 [2] = assay: Percent of median lifetime of test animals divided by the median lifetime of control animals at a dose of 20 mg/kg intraperitoneally; type: functional, Mus musculus; conditions: route intraperitoneal; procedure, shortened: as §1
B16 [3] = assay: Difference in body weight in grams between test and control animals at a dose of 40 mg/kg intraperitoneally; type: functional, Mus musculus; conditions: route intraperitoneal
Procedure, shortened: (§2)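 B16 melanoma system: 10⁶ tumor cells inoculated ip on day 0. Drug given ip once daily for 9 days (Q01Dx09) starting day 1, dose as mg/kg body weight per injection. Read-out is the body-weight difference in grams, treated minus control animals. Early deaths, taken as toxicity, are scored on day 4.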

B16 [4] = assay: Antitumor activity in B16 Melanoma system animals is indicated by survivors on day 4 at a dose of 10 mg/kg intraperitoneally; type: functional, Mus musculus; set-up: reference not given here; conditions: route intraperitoneal
Procedure, shortened: (§3)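 B16 melanoma, 10^6 cells inoculated ip on day 0. Ip treatment started day 1, schedule Q01Dx09 (one dose daily for 9 days). The score is live animals on day 4 over total animals; early deaths are taken as drug toxicity.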

B16 [5] = assay: Percent of median lifetime of test animals divided by the median lifetime of control animals at a dose of 2.5 mg/kg intraperitoneally; type: functional, Mus musculus; conditions: route intraperitoneal; procedure, shortened: as §1
B16 [6] = assay: Difference in body weight in grams between test and control animals at a dose of 5 mg/kg intraperitoneally; type: functional, Mus musculus; conditions: route intraperitoneal; procedure, shortened: as §2
B16 [7] = assay: Antitumor activity in B16 Melanoma system animals is indicated by survivors on day 4 at a dose of 5 mg/kg intraperitoneally; type: functional, Mus musculus; conditions: route intraperitoneal; procedure, shortened: as §3
B16 [8] = assay: Percent of median lifetime of test animals divided by the median lifetime of control animals at a dose of 10 mg/kg intraperitoneally; type: functional, Mus musculus; conditions: route intraperitoneal; procedure, shortened: as §1
B16 [9] = assay: Antitumor activity in B16 Melanoma system animals is indicated by survivors on day 4 at a dose of 40 mg/kg intraperitoneally; type: functional, Mus musculus; conditions: route intraperitoneal; procedure, shortened: as §3
B16 [10] = assay: Antitumor activity in B16 Melanoma system animals is indicated by survivors on day 4 at a dose of 20 mg/kg intraperitoneally; type: functional, Mus musculus; set-up: reference not given here; conditions: route intraperitoneal; procedure, shortened: as §3
B16 [11] = assay: Antitumor activity in B16 Melanoma system animals is indicated by survivors on day 4 at a dose of 2.5 mg/kg intraperitoneally; type: functional, Mus musculus; set-up: reference not given here; conditions: route intraperitoneal; procedure, shortened: as §3
B16 [12] = assay: Difference in body weight in grams between test and control animals at a dose of 2.5 mg/kg intraperitoneally; type: functional, Mus musculus; conditions: route intraperitoneal; procedure, shortened: as §2
B16 [13] = assay: Difference in body weight in grams between test and control animals at a dose of 20 mg/kg intraperitoneally; type: functional, Mus musculus; conditions: route intraperitoneal; procedure, shortened: as §2
B16 [14] = assay: Percent of median lifetime of test animals divided by the median lifetime of control animals at a dose of 40 mg/kg intraperitoneally; type: functional, Mus musculus; conditions: route intraperitoneal; procedure, shortened: as §1
B16 [15] = assay: Difference in body weight in grams between test and control animals at a dose of 10 mg/kg intraperitoneally; type: functional, Mus musculus; conditions: route intraperitoneal; procedure, shortened: as §2
B16 [16] = assay: Percent of median lifetime of test animals divided by the median lifetime of control animals at a dose of 40 mg/kg intraperitoneally; Toxic; type: functional, organism-based; set-up: dose 40 mg/kg; conditions: Mus musculus
Procedure, shortened: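 B16 melanoma, 10^6 cells ip on day 0, ip treatment from day 1, Q01Dx09 (single dose daily for 9 days). %T/C is median lifetime of treated over untreated tumored controls, times 100. Early deaths are assessed on day 4 for toxicity. Cures are animals alive on the last test day.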

B16 [17] = assay: Antitumor activity in B16 Melanoma system animals is indicated by survivors on day 4 at a dose of 1.25 mg/kg intraperitoneally; type: functional, Mus musculus; conditions: route intraperitoneal; procedure, shortened: as §3
B16 [18] = assay: Difference in body weight in grams between test and control animals at a dose of 1.25 mg/kg intraperitoneally; type: functional, Mus musculus; conditions: route intraperitoneal; procedure, shortened: as §2
B16 [19] = assay: Percent of median lifetime of test animals divided by the median lifetime of control animals at a dose of 1.25 mg/kg intraperitoneally; type: functional, Mus musculus; conditions: route intraperitoneal; procedure, shortened: as §1

Structure (SMILES): CC(=O)OC1C(=O)[C@@]2(C)[C@H]([C@H](OC(=O)c3ccccc3)[C@]3(O)CC(OC(=O)C(OC(=O)CCC(=O)O)C(NC(=O)c4ccccc4)c4ccccc4)C(C)=C1C3(C)C)[C@]1(OC(C)=O)CO[C@@H]1C[C@@H]2O (stereo not given in full)
- T/C (B16 [1]): 154%
- T/C (B16 [2]): 154%
- Weight difference (B16 [3]): 0 g
- Activity (B16 [4]): 10
- T/C (B16 [5]): 119%
- Weight difference (B16 [6]): 0.4 g
- Survivors on day 4 (B16 [7]): 10
- T/C (B16 [8]): 159%
- Activity (B16 [9]): 10
- Activity (B16 [10]): 10
- Activity (B16 [11]): 10
- Weight difference (B16 [12]): 0 g
- Weight difference (B16 [13]): 0 g
- T/C (B16 [14]): 185%
- Weight difference (B16 [15]): 0.4 g

Structure (SMILES): CC(=O)OC1C(=O)[C@@]2(C)[C@H]([C@H](OC(=O)c3ccccc3)[C@]3(O)CC(OC(=O)C(O)C(NC(=O)c4ccccc4)c4ccccc4)C(C)=C1C3(C)C)[C@]1(OC(C)=O)CO[C@@H]1C[C@@H]2O (stereo not given in full)
- T/C (B16 [1]): 175%
- T/C (B16 [2]): 96%
- Weight difference (B16 [3]): -1.2 g
- Activity (B16 [4]): 10
- T/C (B16 [16]): Toxic
- Weight difference (B16 [6]): -0.2 g
- Survivors on day 4 (B16 [7]): 10
- T/C (B16 [8]): 139%
- Activity (B16 [9]): 10
- Activity (B16 [10]): 10
- Weight difference (B16 [13]): 0 g
- Weight difference (B16 [15]): 0 g

Structure (SMILES): CC(=O)OC1C(=O)[C@@]2(C)[C@H]([C@H](OC(=O)c3ccccc3)[C@]3(O)CC(OC(=O)C(OC(=O)CCC(=O)[O-])C(NC(=O)c4ccccc4)c4ccccc4)C(C)=C1C3(C)C)[C@]1(OC(C)=O)CO[C@@H]1C[C@@H]2O.[Na+] (stereo not given in full)
- T/C (B16 [1]): 166%
- T/C (B16 [2]): 201%
- Weight difference (B16 [3]): 0.6 g
- Activity (B16 [4]): 10
- T/C (B16 [5]): 159%
- Weight difference (B16 [6]): 0 g
- Survivors on day 4 (B16 [7]): 10
- T/C (B16 [8]): 183%
- Activity (B16 [9]): 10
- Activity (B16 [10]): 10
- Activity (B16 [11]): 10
- Activity (B16 [17]): 10
- Weight difference (B16 [12]): 0.4 g
- Weight difference (B16 [13]): -0.2 g
- Weight difference (B16 [18]): 0.1 g
- T/C (B16 [14]): 218%
- Weight difference (B16 [15]): 0.6 g
- T/C (B16 [19]): 111%
